How the values were obtained:
Mus musculus [1] = assay: AUC (0 to infinity) in mouse plasma assessed as galiellalactone level at 10 mg/kg, po by LC-MS/MS analysis; format: ADME, organism-based; set-up: dose 10 mg/kg, route oral, time infinity; conditions: in vivo
In short: (§1)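 Single dose to mice; oral, iv or ip as listed, in 5% DMSO/50 mM citrate buffer pH 4.0 (dosing solutions 0.5, 2 or 5 mg/mL). Oral dosing at 20 mL/kg. Terminal blood under barbiturate anaesthesia at eight time-points to 8 h, n=3 mice per time-point, EDTA plasma. Acetonitrile precipitation with internal standard, LC-MS/MS against plasma calibration lines. Non-compartmental analysis on mean data, trapezoidal AUC.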

Mus musculus [2] = assay: Apparent half life in mouse plasma assessed as galiellalactone level at 10 mg/kg, po by LC-MS/MS analysis; format: ADME, organism-based; conditions: in vivo; in short: as §1
Mus musculus [3] = assay: AUC (0 to t) in mouse plasma assessed as galiellalactone level at 10 mg/kg, po by LC-MS/MS analysis; format: ADME, organism-based; conditions: in vivo; in short: as §1
Mus musculus [4] = assay: Cmax in mouse plasma assessed as galiellalactone level at 10 mg/kg, po by LC-MS/MS analysis; format: ADME, organism-based; set-up: dose 10 mg/kg, route oral; conditions: in vivo; in short: as §1
Mus musculus [5] = assay: Tmax in mouse plasma assessed as galiellalactone level at 10 mg/kg, po by LC-MS/MS analysis; format: ADME, organism-based; conditions: in vivo
[6] = Chemical stability of the compound in phosphate buffer saline assessed as half life at 10 uM at pH 7.4 by LC-MS/MS analysis; format: physicochemical; conditions: phosphate buffered saline
In short: (§2)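 Compound diluted from DMSO (or methanol) stock to 10 µM, 2% solvent final, n=2. Matrix was 0.1 M PBS pH 7.4, or […] HCl with 2 mg/mL NaCl adjusted to pH 1.2. Mixed on a shaker; sampled at nominal 5, 15, 30 and 60 min plus T=0. LC-MS/MS with internal standard; % remaining relative to T=0. Formation of parent also monitored.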

[7] = Antiproliferative activity against human DU145 cells after 72 hrs by WST-1 proliferation assay; format: functional, cell-based; conditions: DU-145, 72 h
In short: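 Cells in RPMI-1640 (DU145, LNCaP, LNCaP-IL6+) or HAM's F-12 (PC3) with 10% FBS. DU145 and LNCaP-IL6+ seeded at 2 000 cells/well, LNCaP and PC3 at 5 000 cells/well, adhered 24 h, then exposed to compound for 72 h. WST-1 absorbance read at 450 nm with 630 nm reference. Background subtracted; expressed as percent of untreated cells.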

[8] = Half life of compound in acidic buffer at pH 1.2 at 10 uM by LC-MS analysis; format: physicochemical; in short: as §2

Compound	AUC (Mus musculus [1]) [µg/mL/min]	t1/2(app) (Mus musculus [2]) [h]	AUCt (Mus musculus [3]) [µg/mL/min]	Cmax (Mus musculus [4]) [ng/mL]	Tmax (Mus musculus [5]) [h]	half-life at 10 µM [6] [h]	half-life at 10 µM [8] [h]	IC50 [7] [µM]
COC(=O)[C@H](CS[C@H]1C2C(=O)O[C@@H]3CC[C@H](C[C@@H]1C)[C@]23O)NC(=O)[C@@H](N)C(C)C (stereo partly specified)	101	2.15	97	949	0.5	1.1	–	–
C[C@H]1C[C@H]2CC[C@H]3OC(=O)C([C@@H]1SC[C@H](N)C(=O)O)[C@@]23O (stereo partly specified)	–	–	–	–	–	0.233	> 2.5	2.66
C[C@H]1C[C@H]2CC[C@H]3OC(=O)C([C@@H]1SCCS(=O)(=O)O)[C@@]23O (stereo partly specified)	–	–	–	–	–	> 2.5	–	11.4
C[C@H]1C[C@H]2CC[C@H]3OC(=O)C([C@@H]1SCc1ccccc1)[C@@]23O (stereo partly specified)	–	–	–	–	–	> 2.5	–	9.68

Second part, led by results:

AUC (Mus musculus [1]) [µg/mL/min]	t1/2(app) (Mus musculus [2]) [h]	AUCt (Mus musculus [3]) [µg/mL/min]	Cmax (Mus musculus [4]) [ng/mL]	Tmax (Mus musculus [5]) [h]	half-life at 10 µM [6] [h]	half-life at 10 µM [8] [h]	Compound	IC50 [7] [µM]
155	1.8	150	1102	0.25	–	–	COC(=O)[C@H](CCS[C@H]1C2C(=O)O[C@@H]3CC[C@H](C[C@@H]1C)[C@]23O)NC(C)=O (stereo partly specified)	–
11	3.15	7.8	57	0.25	–	–	COC(=O)[C@H](CS[C@H]1C2C(=O)O[C@@H]3CC[C@H](C[C@@H]1C)[C@]23O)NC(=O)c1ccccc1F (stereo partly specified)	–
–	–	–	–	–	> 2.5	–	CC(=O)N[C@@H](CS[C@H]1C2C(=O)O[C@@H]3CC[C@H](C[C@@H]1C)[C@]23O)C(N)=O (stereo partly specified)	9.2
21	4.23	15	303	0.5	> 2.5	–	COC(=O)[C@H](CS[C@H]1C2C(=O)O[C@@H]3CC[C@H](C[C@@H]1C)[C@]23O)NC(=O)C(C)C (stereo partly specified)	–

Source: ChEMBL document CHEMBL3822375, “Preclinical Characterization of 3β-(N-Acetyl l-cysteine methyl ester)-2aβ,3-dihydrogaliellalactone (GPA512), a Prodrug of a Direct STAT3 Inhibitor for the Treatment of Prostate Cancer” (J Med Chem, 2016)
